Measurements reported in ChEMBL document CHEMBL1125603, “2-Chloro-1-(2,4-dichlorophenyl)-3-(1H-imidazol-1-yl)-2-phenylpropan-1-one hydrochloride, a novel, nonmutagenic antibacterial with specific activity against anaerobic bacteria” (1991).
In brackets after ≈: the same amount, converted by molar mass.

Key:
Assay type in all cases: functional
[1] = tested on: Bacteroides fragilis; assay: Minimum inhibitory concentration against Bacteroides fragilis(NCTC 10581)(in vitro)
Procedure, shortened: (§1)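 Broth microdilution: drug stock of 200 μg/mL in 20% polyethylene glycol 200/water, serially diluted 2-fold in the wells to final concentrations of 0.8–100 μg/mL. Final inoculum was 10⁸ organisms/mL. Plates were held at 37 °C for 48 h, in an anaerobic chamber for anaerobes or a conventional incubator for aerobes. MIC was then read.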

[2] = tested on: Bacteroides fragilis; assay: Minimum inhibitory concentration against Bacteroides fragilis(NCTC 9343)(in vitro); procedure, shortened: as §1
[3] = tested on: Bacteroides fragilis; assay: Minimum inhibitory concentration against Bacteroides fragilis(NCTC 9344)(in vitro); procedure, shortened: as §1
[4] = tested on: Bacteroides fragilis; assay: Minimum inhibitory concentration against Bacteroides fragilis (WSI)(in vitro); procedure, shortened: as §1
[5] = tested on: Clostridium perfringens; assay: Minimum inhibitory concentration against Clostridium perfringens (NCTC 523)(in vitro)
Procedure, shortened: (§2)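 Broth microdilution MIC in 96-well plates. Drugs dissolved in 20% polyethylene glycol 200/water (stock 200 μg/mL), then serially diluted 2-fold in the wells to final concentrations of 0.8–100 μg/mL. Final inoculum 10⁸ organisms/mL. Plates incubated 48 h at 37 °C in an anaerobic chamber before the MIC was read.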

[6] = tested on: Clostridium perfringens; assay: Minimum inhibitory concentration against Clostridium perfringens (NCTC 8237)(in vitro); procedure, shortened: as §2
[7] = tested on: Fusobacterium necrophorum; assay: Minimum inhibitory concentration against Fusobacterium necrophorum (ATCC 11295)(in vitro); procedure, shortened: as §1
[8] = tested on: Peptostreptococcus anaerobius; assay: Minimum inhibitory concentration against Peptostreptococcus anaerobius(in vitro); procedure, shortened: as §1
[9] = tested on: Finegoldia magna; assay: Minimum inhibitory concentration against Peptococcus magnus(in vitro); procedure, shortened: as §1
[10] = tested on: Anaerococcus prevotii; assay: Minimum inhibitory concentration against Peptococcus prevotti(in vitro); procedure, shortened: as §1
[11] = tested on: Cutibacterium acnes; assay: Minimum inhibitory concentration against Propionibacterium acnes(NCTC 7337)(in vitro); procedure, shortened: as §1
[12] = tested on: Bacteroides fragilis; assay: Minimum inhibitory concentration against Bacteroides fragilis (MZ-R)(in vitro); procedure, shortened: as §1
[13] = tested on: Cutibacterium acnes; assay: Minimum inhibitory concentration against Propionibacterium acnes(NCTC 737)(in vitro); procedure, shortened: as §1
[14] = tested on: Escherichia coli; assay: Minimum inhibitory concentration against Escherichia coli(ATCC 25922)(in vitro); procedure, shortened: as §1
[15] = tested on: Klebsiella pneumoniae; assay: Minimum inhibitory concentration against Klebsiella pneumoniae (ATCC 13883)(in vitro); procedure, shortened: as §1
[16] = tested on: Pseudomonas aeruginosa; assay: Minimum inhibitory concentration against Pseudomonas aeruginosa (ATCC 27853)(in vitro); procedure, shortened: as §1
[17] = tested on: Proteus vulgaris; assay: Minimum inhibitory concentration against Proteus vulgaris(ATCC 13315)(in vitro); procedure, shortened: as §1
[18] = tested on: Streptococcus pyogenes; assay: Minimum inhibitory concentration against Streptococcus pyogenes(ATCC 19615)(in vitro); procedure, shortened: as §1
[19] = tested on: Staphylococcus aureus; assay: Minimum inhibitory concentration against Staphylococcus aureus(ATCC 25923)(in vitro); procedure, shortened: as §1

Row | Compound | MIC [1] [µg/mL] | MIC [2] [µg/mL] | MIC [3] [µg/mL] | MIC [4] [µg/mL] | MIC [5] [µg/mL] | MIC [6] [µg/mL] | MIC [7] [µg/mL] | MIC [8] [µg/mL] | MIC [9] [µg/mL] | MIC [10] [µg/mL] | MIC [11] [µg/mL] | MIC [12] [µg/mL] | MIC [13] [µg/mL] | MIC [14] [µg/mL] | MIC [15] [µg/mL] | MIC [16] [µg/mL] | MIC [17] [µg/mL] | MIC [18] [µg/mL] | MIC [19] [µg/mL]
1 | Cc1ncc([N+](=O)[O-])n1CCO [METRONIDAZOLE] | < 0.8 | < 0.8 | < 0.8 | 1.5 (≈ 8.76 µM) | < 0.8 | < 0.8 | < 0.8 | < 0.8 | < 0.8 | 1.5 (≈ 8.76 µM) | > 100 | 6.2 (≈ 36.2 µM) | > 100 |  |  |  |  |  | 
2 | O=C(c1ccc(Cl)cc1Cl)C(Br)(Cn1ccnc1)c1ccccc1 (stereo unspecified) | < 0.8 | < 0.8 | < 0.8 | < 0.8 | < 0.8 | < 0.8 | < 0.8 | 1.5 (≈ 3.54 µM) | 1.5 (≈ 3.54 µM) | 1.5 (≈ 3.54 µM) | < 0.8 | < 0.8 | < 0.8 | > 100 | > 100 | > 100 | 12.5 (≈ 29.5 µM) | < 0.8 | 1.5 (≈ 3.54 µM)
3 | O=C(c1ccc(Cl)cc1Cl)C(Cn1ccnc1)c1ccccc1 (stereo unspecified) | < 0.8 | < 0.8 | < 0.8 | < 0.8 | < 0.8 | < 0.8 | < 0.8 | < 0.8 | < 0.8 | < 0.8 | < 0.8 | < 0.8 | < 0.8 | > 100 | > 100 | > 100 | 6.2 (≈ 18 µM) | < 0.8 | < 0.8
4 | POLYMYXIN B |  |  |  |  |  |  |  |  |  |  |  |  |  | < 0.8 | < 0.8 | 3.1 | 1.5 | 1.5 | 25
5 | C=C(C(=O)c1ccc(Cl)cc1Cl)c1ccccc1 | < 0.8 | < 0.8 | < 0.8 | < 0.8 | < 0.8 | < 0.8 | < 0.8 | < 0.8 | < 0.8 | < 0.8 | < 0.8 | < 0.8 | < 0.8 | > 100 | > 100 | > 100 | 6.2 (≈ 22.4 µM) | < 0.8 | < 0.8
6 | O=C(c1ccc(Cl)cc1Cl)C(F)(Cn1ccnc1)c1ccccc1 (stereo unspecified) | 50 (≈ 138 µM) | 50 (≈ 138 µM) | 50 (≈ 138 µM) | 50 (≈ 138 µM) | 3.1 (≈ 8.53 µM) | 3.1 (≈ 8.53 µM) | 25 (≈ 68.8 µM) | 25 (≈ 68.8 µM) | 25 (≈ 68.8 µM) | 6.2 (≈ 17.1 µM) | 25 (≈ 68.8 µM) | 50 (≈ 138 µM) | 25 (≈ 68.8 µM) | > 100 | > 100 | > 100 | > 100 | 6.2 (≈ 17.1 µM) | 50 (≈ 138 µM)
7 | O=C(c1ccc(Cl)cc1Cl)C(O)(Cn1ccnc1)c1ccccc1 (stereo unspecified) | 50 (≈ 138 µM) | > 100 | > 100 | > 100 | 12.5 (≈ 34.6 µM) | 25 (≈ 69.2 µM) | > 100 | 50 (≈ 138 µM) | > 100 | 12.5 (≈ 34.6 µM) | 50 (≈ 138 µM) | > 100 | 100 (≈ 277 µM) | > 100 | > 100 |  | > 100 |  | 25 (≈ 69.2 µM)
8 | O=C(c1ccc(Cl)cc1Cl)C(Cl)(Cn1ccnc1)c1ccccc1 (stereo unspecified) | < 0.8 | < 0.8 | < 0.8 | < 0.8 | < 0.8 | < 0.8 | < 0.8 | < 0.8 | < 0.8 | < 0.8 | < 0.8 | < 0.8 | < 0.8 | > 100 | > 100 | > 100 | > 100 | 1.5 (≈ 3.95 µM) | 25 (≈ 65.8 µM)
